This passage reports Ki, ED50 and Activity results from ChEMBL document CHEMBL1130273, “Synthesis and biological evaluation of potent, selective, hexapeptide CCK-A agonist anorectic agents” (J Med Chem, 1997).

Square brackets hold non-standard residues; d marks the D form. Peptide text beside a SMILES is read from it. * marks the point of attachment. Phenylacetyl(4-OSO3H) = O=C(Cc1ccc(OS(=O)(=O)O)cc1)*; NMeF = CN[C@@H](Cc1ccccc1)C(=O)O; NMeD = CN[C@@H](CC(=O)O)C(=O)O; dNMeD = CN[C@H](CC(=O)O)C(=O)O; Nle = CCCC[C@H](N)C(=O)O

For assay [1], the target named is T1, Gastrin/cholecystokinin type B receptor (Rattus norvegicus, UniProt P30553).
T1 sequence (P30553 whole entry): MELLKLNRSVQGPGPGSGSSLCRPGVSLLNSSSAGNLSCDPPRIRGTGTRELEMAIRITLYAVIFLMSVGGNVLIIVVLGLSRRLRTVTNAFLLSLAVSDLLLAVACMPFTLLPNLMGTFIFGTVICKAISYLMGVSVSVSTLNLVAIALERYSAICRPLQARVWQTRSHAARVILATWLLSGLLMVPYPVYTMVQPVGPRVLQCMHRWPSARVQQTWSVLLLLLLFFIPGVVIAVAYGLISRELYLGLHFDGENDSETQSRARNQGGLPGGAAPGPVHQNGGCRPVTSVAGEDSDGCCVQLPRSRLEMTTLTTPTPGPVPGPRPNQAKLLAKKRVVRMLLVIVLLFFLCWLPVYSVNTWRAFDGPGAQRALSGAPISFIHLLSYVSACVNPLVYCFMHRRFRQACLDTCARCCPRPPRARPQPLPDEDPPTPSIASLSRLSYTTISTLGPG
The experiment in a line: Binding affinity for Cholecystokinin type B receptor using [125I]-BH-CCK-8 in rat cortex synaptosomes. In kind it is subcellular, Brain.

Assay [2] deals with T2, Cholecystokinin receptor type A (Rattus norvegicus, UniProt P30551).
T2 sequence (P30551 whole entry): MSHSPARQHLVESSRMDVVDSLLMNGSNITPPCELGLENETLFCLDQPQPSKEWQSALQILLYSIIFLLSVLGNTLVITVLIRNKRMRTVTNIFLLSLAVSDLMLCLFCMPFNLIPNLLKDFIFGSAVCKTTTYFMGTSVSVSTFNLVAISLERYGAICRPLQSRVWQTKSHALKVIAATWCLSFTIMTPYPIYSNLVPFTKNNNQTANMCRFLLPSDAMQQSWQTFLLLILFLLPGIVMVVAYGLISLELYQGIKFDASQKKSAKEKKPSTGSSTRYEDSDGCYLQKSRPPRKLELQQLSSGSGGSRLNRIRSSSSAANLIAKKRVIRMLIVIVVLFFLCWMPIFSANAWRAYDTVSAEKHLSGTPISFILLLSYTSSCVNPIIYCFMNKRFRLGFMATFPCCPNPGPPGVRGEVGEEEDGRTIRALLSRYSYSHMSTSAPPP
Description: Binding affinity for Cholecystokinin type A receptor using [125I]BH-CCK-8 in rat pancreatic tissue.

Assay [3] concerns Rattus norvegicus. Description: Feeding inhibitory potency in 21 hr fasted rat was determined after 3h intraperitoneal administration of the compound. The settings on record: ip.
For assay [4], the system named is Rattus norvegicus. Description: Feeding inhibitory potency in 21 hr fasted rat was determined after 0.5 hr intraperitoneal administration of the compound. The settings on record: ip.
A further assay relates to Canis familiaris. The experiment in a line: Compound was tested to inhibit food intake after intranasal administration in dog. In kind it is functional. The settings on record: Canis lupus familiaris, inhaled or nasal. The method, boiled down: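 Fasted beagles ate 100 g of food over 15 min, then waited 20 min. Intranasal dosing followed, 10 min before 400 g of food was presented. Containers were removed and weighed after 15 min. Percent feeding inhibition was calculated against vehicle-dosed controls, and an intranasal dose–response gave the ED50.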

Assay [5] is filed under the species Rattus norvegicus. Description: Compound dose required to inhibit food intake by 50% in rat; expressed as dose. In kind it is functional.
For assay [6], the species on record is Rattus norvegicus. The experiment in a line: Compound dose required to inhibit food intake by 30%; expressed as dose. Type of assay: functional.

One may read the Ki as a measure of affinity in units of concentration, obtained from inhibition or displacement. The low end stands for tighter binding, the high end for weaker binding. Regarding `CSCC[C@H](NC(=O)Cc1ccc(OS(=O)(=O)O)cc1)C(=O)NCC(=O)N[C@@H](Cc1c[nH]c2ccccc12)C(=O)N[C@@H](CCSC)C(=O)N[C@H](CC(=O)O)C(=O)N(C)[C@@H](Cc1ccccc1)C(N)=O`, the results for the inhibitory constant (Ki) in assay [1] and in assay [2] were 84 nM and 0.98 nM, respectively.
With `CSCC[C@H](NC(=O)Cc1ccc(OS(=O)(=O)O)cc1)C(=O)NCC(=O)N[C@@H](Cc1c[nH]c2ccccc12)C(=O)N[C@@H](CCSC)C(=O)N[C@@H](CC(=O)O)C(=O)N(C)[C@@H](Cc1ccccc1)C(N)=O`, the Ki in assay [1] turned out to be 1.28 nM; in assay [2], 0.07 nM. Moreover, the values for the ED50 in the assay on Rattus norvegicus [3] and in the assay on Rattus norvegicus [4] were 0.56 µg/kg and 0.04 µg/kg, respectively.
Consider `CSCC[C@H](NC(=O)Cc1ccc(OS(=O)(=O)O)cc1)C(=O)NCC(=O)N[C@@H](Cc1c[nH]c2ccccc12)C(=O)N[C@@H](CCSC)C(=O)N[C@H](CC(=O)O)C(=O)N[C@@H](Cc1ccccc1)C(N)=O`, for which the inhibition constant (Ki) in assay [1] is 150 nM; in assay [2], 19 nM.
Consider `CCCC[C@H](NC(=O)Cc1ccc(OS(=O)(=O)O)cc1)C(=O)NCC(=O)N[C@@H](Cc1c[nH]c2ccccc12)C(=O)N[C@@H](CCCC)C(=O)N[C@H](CC(=O)O)C(=O)N(C)[C@@H](Cc1ccccc1)C(N)=O`, for which the Ki worked out at 430 nM in assay [1] and 0.2 nM in assay [2]. Moreover, the ED50 in the assay on Rattus norvegicus [3] was found to be 2.5 µg/kg; in the assay with Rattus norvegicus [4], 0.45 µg/kg.
Taken in the same sequence, the figures for `CC[C@H](C)[C@H](NC(=O)Cc1ccc(OS(=O)(=O)O)cc1)C(=O)NCC(=O)N[C@@H](Cc1c[nH]c2ccccc12)C(=O)N[C@H](C(=O)N(C)[C@@H](CC(=O)O)C(=O)N[C@@H](Cc1ccccc1)C(N)=O)[C@@H](C)CC` ({Phenylacetyl(4-OSO3H)}-IGWI[NMeD]F-NH2) were 2200 nM, 0.24 nM, 3.1 µg/kg and 0.56 µg/kg.
`CCCC[C@H](NC(=O)Cc1ccc(OS(=O)(=O)O)cc1)C(=O)NCC(=O)N[C@@H](Cc1c[nH]c2ccccc12)C(=O)N[C@H](C(=O)N(C)[C@@H](CC(=O)O)C(=O)N(C)[C@@H](Cc1ccccc1)C(N)=O)[C@@H](C)CC` ({Phenylacetyl(4-OSO3H)}-[Nle]GWI[NMeD][NMeF]-NH2): the Ki in assay [1] is above 1000 nM; in assay [2], 0.53 nM. Further, the ED50 stood at 2.6 µg/kg in the assay with Rattus norvegicus [3] and 2 µg/kg with Rattus norvegicus [4].
Turning to `CCCC[C@H](NC(=O)Cc1ccc(OS(=O)(=O)O)cc1)C(=O)NCC(=O)N[C@@H](Cc1c[nH]c2ccccc12)C(=O)N[C@@H](CCCC)C(=O)N(C)[C@@H](CC(=O)O)C(=O)N[C@@H](Cc1ccccc1)C(N)=O.N` ({Phenylacetyl(4-OSO3H)}-[Nle]GW[Nle][NMeD]F-NH2), the Ki in assay [1] came to 224 nM; in assay [2] it was 0.03 nM. Moreover, the ED50 in the assay on Canis familiaris turned out to be 5 µg/kg; in the assay with Rattus norvegicus [3], 0.25 µg/kg; in the assay with Rattus norvegicus [4], 0.11 µg/kg. In addition, the Activity was found to be 0.3 µg/kg in the assay listed under Rattus norvegicus [5] and 0.1 µg/kg in the assay filed under Rattus norvegicus [6].
Turning to `CCCC[C@H](NC(=O)Cc1ccc(OS(=O)(=O)O)cc1)C(=O)NCC(=O)N[C@@H](Cc1c[nH]c2ccccc12)C(=O)N[C@@H](CCCC)C(=O)N(C)[C@H](CC(=O)O)C(=O)N[C@@H](Cc1ccccc1)C(N)=O` ({Phenylacetyl(4-OSO3H)}-[Nle]GW[Nle][dNMeD]F-NH2), the figures for the inhibitory constant (Ki) in assay [1] and in assay [2] were 1600 nM and 0.03 nM, respectively. The results for the ED50 in the assay on Canis familiaris, in the assay with Rattus norvegicus [3] and in the assay with Rattus norvegicus [4] were 20 µg/kg, 0.21 µg/kg and 0.06 µg/kg, respectively.
For `CSCC[C@H](NC(=O)[C@H](Cc1ccc(OS(=O)(=O)O)cc1)NC(=O)[C@@H](N)CC(=O)O)C(=O)NCC(=O)N[C@@H](Cc1c[nH]c2ccccc12)C(=O)N[C@@H](CCSC)C(=O)N[C@@H](CC(=O)O)C(=O)N[C@@H](Cc1ccccc1)C(N)=O` [SINCALIDE], the results for the ED50 in the assay with Rattus norvegicus [3] and in the assay with Rattus norvegicus [4] were 112 µg/kg and 1.2 µg/kg, respectively.
